From ChEMBL document CHEMBL4765345, “Design, synthesis, and biological evaluation of dual targeting inhibitors of histone deacetylase 6/8 and bromodomain BRPF1” (Eur J Med Chem, 2020)

Key:
[1] = test system: HL-60; assay: Antiproliferative activity against human HL60 assessed as reduction in cell growth at 100 uM by CellTiter-non radioactive cell proliferation assay; type: functional
[2] = test system: HL-60; assay: Antiproliferative activity against human HL60 assessed as reduction in cell growth at 4 uM by CellTiter-non radioactive cell proliferation assay; type: functional
In short: (§1)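 HL60 cells plated at 5000 per well and given inhibitor or DMSO vehicle immediately. Compounds diluted from 200x DMSO stocks; three replicates per concentration. Growth read by CellTiter 96 Aqueous (MTS) assay. GI50 is the concentration cutting metabolically active cells by 50% versus DMSO control, taken from absorbance against log concentration.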

[3] = test system: HEK293; assay: (§2) Cytotoxicity against human HEK293 assessed as reduction in cell viability incubated for 24 hrs by AlamarBlue assay; type: cell-based; settings: hek293, 24 h
In short: (§3)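 HEK293 cells were grown at 37 °C under 5% CO2 in DMEM with 10% FCS and 5 mM glutamine and seeded at 1.5 x 10³ cells per well. Compound at 50 μM was added at once. After 24 h AlamarBlue was added for another 21 h, and fluorescence was read at Ex 560/Em 590 nm. Triplicates over three independent experiments.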

[4] = test system: HL-60; assay: Antiproliferative activity against human HL60 assessed as reduction in cell growth at 20 uM by CellTiter-non radioactive cell proliferation assay; type: functional
[5] = test system: THP-1 (Homo sapiens); assay: Antiproliferative activity against human THP-1 assessed as reduction in metabolically active cells by CellTiter-non radioactive cell proliferation assay
[6] = test system: THP-1; assay: Antiproliferative activity against human THP-1 assessed as reduction in cell growth at 4 uM by CellTiter-non radioactive cell proliferation assay; type: functional
[7] = test system: THP-1; assay: Antiproliferative activity against human THP-1 assessed as reduction in cell growth at 100 uM by CellTiter-non radioactive cell proliferation assay; type: functional
[8] = test system: THP-1; assay: Antiproliferative activity against human THP-1 assessed as reduction in cell growth at 20 uM by CellTiter-non radioactive cell proliferation assay; type: functional
[9] = Inhibition of HDAC (unknown origin); set-up: species or system Homo sapiens
[10] = biological target: T1, Peregrin (Homo sapiens, UniProt P55201); assay: Binding affinity to BRPF1 (unknown origin) by Isothermal titration calorimetry
T1 sequence (P55201 whole entry): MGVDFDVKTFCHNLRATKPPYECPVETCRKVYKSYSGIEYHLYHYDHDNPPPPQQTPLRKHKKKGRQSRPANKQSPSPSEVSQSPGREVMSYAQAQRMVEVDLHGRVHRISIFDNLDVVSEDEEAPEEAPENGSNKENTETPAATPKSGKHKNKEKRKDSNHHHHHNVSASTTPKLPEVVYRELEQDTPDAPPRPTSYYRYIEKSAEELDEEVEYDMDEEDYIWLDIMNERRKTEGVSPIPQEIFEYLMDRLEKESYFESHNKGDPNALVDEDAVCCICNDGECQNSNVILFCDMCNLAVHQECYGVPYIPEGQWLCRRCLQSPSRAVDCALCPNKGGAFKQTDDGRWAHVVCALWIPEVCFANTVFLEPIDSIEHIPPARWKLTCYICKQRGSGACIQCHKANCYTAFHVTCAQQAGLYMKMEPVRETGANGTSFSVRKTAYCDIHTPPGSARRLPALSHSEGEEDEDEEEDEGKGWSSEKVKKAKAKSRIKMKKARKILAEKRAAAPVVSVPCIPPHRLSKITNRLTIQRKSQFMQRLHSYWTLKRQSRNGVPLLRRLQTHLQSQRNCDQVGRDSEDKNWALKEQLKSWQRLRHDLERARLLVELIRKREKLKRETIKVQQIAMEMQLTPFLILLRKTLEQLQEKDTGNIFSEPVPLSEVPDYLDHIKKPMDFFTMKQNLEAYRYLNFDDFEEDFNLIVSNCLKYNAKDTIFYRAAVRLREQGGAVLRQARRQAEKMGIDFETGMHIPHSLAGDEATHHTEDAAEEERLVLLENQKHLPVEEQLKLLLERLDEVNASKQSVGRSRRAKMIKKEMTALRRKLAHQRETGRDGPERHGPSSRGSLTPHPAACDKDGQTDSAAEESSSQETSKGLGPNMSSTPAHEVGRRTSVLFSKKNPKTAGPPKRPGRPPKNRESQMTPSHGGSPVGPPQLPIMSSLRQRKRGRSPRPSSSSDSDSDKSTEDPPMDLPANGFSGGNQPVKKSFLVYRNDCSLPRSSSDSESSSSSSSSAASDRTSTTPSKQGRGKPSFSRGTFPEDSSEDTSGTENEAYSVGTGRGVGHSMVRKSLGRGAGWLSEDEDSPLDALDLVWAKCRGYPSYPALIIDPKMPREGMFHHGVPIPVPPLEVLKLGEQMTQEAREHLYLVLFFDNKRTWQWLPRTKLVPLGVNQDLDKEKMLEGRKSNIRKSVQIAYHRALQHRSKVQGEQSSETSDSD
In short: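 Isothermal titration calorimetry with recombinant BRPF1 (200–400 μM) in the injection syringe titrated into ligand (20–40 μM) in the sample cell. Kd was fitted from the titrations and reported with its P99 interval.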

[11] = test system: HL-60; assay: Antiproliferative activity against human HL60 assessed as reduction in cell growth at 50 uM by CellTiter-non radioactive cell proliferation assay; type: functional; in short: as §1
[12] = test system: HL-60; assay: Antiproliferative activity against human HL60 assessed as reduction in cell growth at 1 uM by CellTiter-non radioactive cell proliferation assay; type: functional
[13] = test system: THP-1; assay: Antiproliferative activity against human THP-1 assessed as reduction in cell growth at 1 uM by CellTiter-non radioactive cell proliferation assay; type: functional
[14] = biological target: T2, Protein deacetylase HDAC6 (Homo sapiens, UniProt Q9UBN7); assay: Inhibition of recombinant human HDAC6 using Z-(Ac)Lys-AMC as substrate after 90 mins by fluorescence based micro plate assay
T2 sequence (Q9UBN7 whole entry): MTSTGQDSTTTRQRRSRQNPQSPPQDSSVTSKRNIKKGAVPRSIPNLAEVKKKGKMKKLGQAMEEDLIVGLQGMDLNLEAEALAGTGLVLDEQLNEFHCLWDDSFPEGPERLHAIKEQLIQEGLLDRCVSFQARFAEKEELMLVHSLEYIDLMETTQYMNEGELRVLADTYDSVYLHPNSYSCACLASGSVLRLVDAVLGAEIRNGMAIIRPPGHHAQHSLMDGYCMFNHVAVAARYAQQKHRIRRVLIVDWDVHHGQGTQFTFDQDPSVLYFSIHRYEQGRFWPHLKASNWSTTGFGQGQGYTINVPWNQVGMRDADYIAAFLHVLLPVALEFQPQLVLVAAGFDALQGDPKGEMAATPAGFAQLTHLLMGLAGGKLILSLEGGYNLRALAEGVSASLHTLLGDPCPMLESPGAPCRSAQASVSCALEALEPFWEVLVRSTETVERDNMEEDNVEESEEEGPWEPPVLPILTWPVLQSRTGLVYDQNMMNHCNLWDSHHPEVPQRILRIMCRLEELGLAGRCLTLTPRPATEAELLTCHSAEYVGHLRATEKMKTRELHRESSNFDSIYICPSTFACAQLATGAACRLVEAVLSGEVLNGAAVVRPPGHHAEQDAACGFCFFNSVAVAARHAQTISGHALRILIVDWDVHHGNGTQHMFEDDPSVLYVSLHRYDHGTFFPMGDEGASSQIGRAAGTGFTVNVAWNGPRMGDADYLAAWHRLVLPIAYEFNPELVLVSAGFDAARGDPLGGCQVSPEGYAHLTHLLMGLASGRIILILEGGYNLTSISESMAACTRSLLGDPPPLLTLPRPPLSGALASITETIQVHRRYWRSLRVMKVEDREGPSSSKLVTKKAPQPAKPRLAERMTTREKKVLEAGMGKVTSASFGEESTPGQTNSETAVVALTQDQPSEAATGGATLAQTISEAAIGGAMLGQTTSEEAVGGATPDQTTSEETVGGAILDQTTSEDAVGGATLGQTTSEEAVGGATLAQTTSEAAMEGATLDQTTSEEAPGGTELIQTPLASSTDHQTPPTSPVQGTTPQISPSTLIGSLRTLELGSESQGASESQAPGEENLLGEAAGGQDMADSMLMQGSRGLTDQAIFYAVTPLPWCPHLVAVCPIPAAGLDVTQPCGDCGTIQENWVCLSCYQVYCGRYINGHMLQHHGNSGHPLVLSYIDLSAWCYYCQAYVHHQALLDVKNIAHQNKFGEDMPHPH
In short: (§4)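 Recombinant human HDAC1 or HDAC6 incubated 90 min at 37 °C with 10.5 μM ZMAL (Z-(Ac)Lys-AMC) and increasing inhibitor concentrations, using a homogeneous fluorescence assay. Fluorescence read at Ex 390/Em 460 nm.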

[15] = Stability of the compound in phosphate buffer at pH 7.4 measured after 4 days; type: physicochemical; settings: pH 7.4, 96 h, time 4 day
In short: (§5)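 Compounds were incubated at 37 °C in DMEM (cellular assay conditions) or in PBS pH 7.4 (in vitro assay conditions) for various times up to 4 days. The parent compound and any hydrolysis products were detected and quantified by HPLC.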

[16] = biological target: T3, Histone deacetylase 8 (Homo sapiens, UniProt Q9BY41); assay: Inhibition of human recombinant HDAC8 using H2N-Arg-His-Lys(Ac)-Lys(Ac)-AMC as substrate after 90 mins by fluorescence based micro plate assay
T3 sequence (Q9BY41 whole entry): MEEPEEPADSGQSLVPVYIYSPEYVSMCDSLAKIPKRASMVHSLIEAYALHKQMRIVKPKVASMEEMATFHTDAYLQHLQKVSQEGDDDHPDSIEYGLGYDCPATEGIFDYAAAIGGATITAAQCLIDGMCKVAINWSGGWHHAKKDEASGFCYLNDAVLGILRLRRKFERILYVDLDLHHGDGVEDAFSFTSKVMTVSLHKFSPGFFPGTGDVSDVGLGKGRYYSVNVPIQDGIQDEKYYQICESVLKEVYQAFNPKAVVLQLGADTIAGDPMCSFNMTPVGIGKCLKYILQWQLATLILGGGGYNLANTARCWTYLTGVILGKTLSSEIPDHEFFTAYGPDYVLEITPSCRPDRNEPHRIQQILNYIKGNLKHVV

[17] = Chemical stability of the compound in standard cellular assay conditions measured after 4 days; type: physicochemical; settings: 96 h; time 4 day; in short: as §5
[18] = biological target: Histone deacetylase 1 (Homo sapiens, UniProt Q13547); assay: Inhibition of recombinant human HDAC1 using Z-(Ac)Lys-AMC as substrate after 90 mins by fluorescence based micro plate assay; in short: as §4
[19] = biological target: T4, Protein deacetylase HDAC6 (Homo sapiens) (UniProt Q9UBN7); assay: Inhibition of recombinant human HDAC6 at 10 uM using Z-(Ac)Lys-AMC as substrate after 90 mins by fluorescence based micro plate assay; in short: as §4
T4 sequence (whole entry): T2 sequence (Q9UBN7 whole entry)

[20] = as §2; type: cell-based; settings: HEK293 cells, read-out: INH; in short: as §3
[21] = biological target: T4, Protein deacetylase HDAC6 (Homo sapiens); assay: Inhibition of recombinant human HDAC6 at 1 uM using Z-(Ac)Lys-AMC as substrate after 90 mins by fluorescence based micro plate assay; in short: as §4

Chain of Histone deacetylase 1 (Q13547 whole entry): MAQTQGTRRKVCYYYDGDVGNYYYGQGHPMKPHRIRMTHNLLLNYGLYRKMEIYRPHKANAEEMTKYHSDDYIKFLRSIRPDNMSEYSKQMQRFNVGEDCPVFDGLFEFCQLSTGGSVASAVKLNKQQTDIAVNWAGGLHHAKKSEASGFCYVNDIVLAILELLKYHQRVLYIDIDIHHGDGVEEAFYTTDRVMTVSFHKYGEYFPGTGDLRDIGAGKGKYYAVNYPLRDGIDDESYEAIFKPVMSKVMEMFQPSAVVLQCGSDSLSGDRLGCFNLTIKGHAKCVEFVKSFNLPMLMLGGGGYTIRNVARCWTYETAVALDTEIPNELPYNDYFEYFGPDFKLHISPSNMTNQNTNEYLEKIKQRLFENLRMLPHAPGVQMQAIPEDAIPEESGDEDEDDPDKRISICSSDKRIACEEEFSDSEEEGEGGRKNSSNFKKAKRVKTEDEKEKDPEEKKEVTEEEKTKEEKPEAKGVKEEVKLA

Row | IC50 [16] [µM] | IC50 [18] [µM] | Kd ([10]; read-out: Kd) [µM] | SMILES | inhibition at 100 µM [1] [%] | inhibition at 4 µM [2] [%] | inhibition at 20 µM [4] [%] | inhibition at 100 µM [7] [%] | inhibition at 20 µM [8] [%] | inhibition at 1 µM [12] [%] | inhibition at 1 µM [13] [%] | other results
1 | – | – | – | COC(=O)c1ccc(OC)c(S(=O)(=O)Nc2ccc3c(c2)cc(C)c(=O)n3C)c1 | 66 | 39 | 44 | 102 | 101 | – | – | Activity [3]: Non-Toxic; GI50 [5]: 5.5 µM; inhibition at 4 µM [6]: 40%
2 | – | – | – | O=C(CCCCCCOc1ccccc1C(=O)Nc1ncnc2[nH]cnc12)NO | – | – | – | – | – | – | – | IC50 [9]: 0.26 µM; Kd [10]: 2.7 µM
3 | – | – | – | Cc1cc2cc(NC(=O)c3ccc(S(=O)(=O)Nc4ccc5c(c4)cc(C)c(=O)n5C)cc3)ccc2n(C)c1=O | – | – | 55 | 73 | 84 | 20 | 0 | inhibition at 50 µM [11]: 48%
4 | 0.36 | 0.545 | 1.5 | Cc1cc2cc(NS(=O)(=O)Cc3ccc(C(=O)NO)cc3)ccc2n(C)c1=O | 27 | – | 0 | 89 | 8 | 5 | 0 | IC50 [14]: 0.152 µM; Stabilty [15]: Stable; Stabilty [17]: Stable
5 | 0.956 | 5.2 | 4.08 | COc1ccc(C(=O)NO)cc1NCc1ccc(OCCCCC(=O)Nc2ccc3c(c2)cc(C)c(=O)n3C)cc1 | 0 | 0 | 0 | – | 0 | – | – | inhibition [19]: 68%; cytotoxicity at 24 h [20]: 15%; inhibition [21]: 50%
